Reference: ChEMBL document CHEMBL3994608, “Design, synthesis and antimicrobial activities of thiouracil derivatives containing triazolo-thiadiazole as SecA inhibitors” (Eur J Med Chem, 2017)
Converted amounts (≈) assume the structure as drawn.

Experiments:
Staphylococcus aureus = test: Antibacterial activity against Staphylococcus aureus at 25 ug/ml after overnight incubation by plate colony counting method relative to control; format: functional
Procedure, shortened: (§1)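 Plate colony counting on nutrient agar. Suspensions made from fresh colonies on NA slants grown 24 h, then serially diluted tenfold in sterile water. Duplicate aliquots of the 10^-5 and 10^-6 dilutions spread on NA plates containing test compound at 25 µg/mL; control plates NA only. Incubated overnight at 35 °C, colonies counted, inhibition given as percentage.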

Bacillus subtilis = test: Antibacterial activity against Bacillus subtilis at 25 ug/ml after overnight incubation by plate colony counting method relative to control; format: functional; procedure, shortened: as §1
[1] = test system: Bacillus amyloliquefaciens; test: Antibacterial activity against Bacillus amyloliquefaciens at 25 ug/ml after overnight incubation by plate colony counting method relative to control; format: functional; procedure, shortened: as §1
[2] = Inhibition of Escherichia coli BL21.19 SecA after 30 mins by malachite green dye-based assay
Procedure, shortened: (§2)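 SecA ATPase from E. coli BL21.19. Reaction contains Tris-HCl buffer (pH 7.6, with KCl, NH4Cl, DTT, Mg(OAc)2), […], […] and sample, diluted with distilled water; water as blank. Incubated 37 °C for 30 min. Malachite green/ammonium molybdate/Triton X-100 colour reagent added, then 34% citrate after 1 min. Absorbance read at 660 nm and inhibition calculated from it.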

Escherichia coli [3] = test: Inhibition of Escherichia coli BL21.19 SecA at 10 ug/ml after 30 mins by malachite green dye-based assay relative to control; procedure, shortened: as §2
Escherichia coli [4] = test: Inhibition of Escherichia coli BL21.19 SecA at 20 ug/ml after 30 mins by malachite green dye-based assay relative to control; procedure, shortened: as §2

## CCn1cc(C(=O)O)c(=O)c2cc(F)c(N3CCNCC3)cc21 [NORFLOXACIN]
Staphylococcus aureus
  inhibition at 25 µg/mL: 86%
Bacillus subtilis
  inhibition at 25 µg/mL: 85%
[1]
  inhibition at 25 µg/mL: 89%

## N#Cc1c(-c2ccc(-c3ccccc3)cc2)nc(SCc2ccc(-c3nn4c(-c5c(Cl)cccc5Cl)nnc4s3)cc2)[nH]c1=O
Staphylococcus aureus
  inhibition at 25 µg/mL: 84%
Bacillus subtilis
  inhibition at 25 µg/mL: 86%
[1]
  inhibition at 25 µg/mL: 82%

## N#Cc1c(-c2ccc(-c3ccccc3)cc2)nc(SCc2ccc(CSc3nc(-c4ccc(-c5ccccc5)cc4)c(C#N)c(=O)[nH]3)cc2)[nH]c1=O
Staphylococcus aureus
  inhibition at 25 µg/mL: 87%
[2]
  IC50: 20.8 µg/mL (≈ 29.2 µM)
Bacillus subtilis
  inhibition at 25 µg/mL: 62%
[1]
  inhibition at 25 µg/mL: 85%

## N#Cc1c(-c2ccccc2Cl)nc(SCc2ccc(-c3nn4c(-c5ccccc5)nnc4s3)cc2)[nH]c1=O
Staphylococcus aureus
  inhibition at 25 µg/mL: 46%
Bacillus subtilis
  inhibition at 25 µg/mL: 55%
[1]
  inhibition at 25 µg/mL: 66%

## N#Cc1c(-c2ccc(Cl)cc2Cl)nc(SCc2ccc(-c3nn4c(-c5ccccc5Cl)nnc4s3)cc2)[nH]c1=O
Staphylococcus aureus
  inhibition at 25 µg/mL: 85%
[2]
  IC50: Nd(Insoluble)
Bacillus subtilis
  inhibition at 25 µg/mL: 92%
[1]
  inhibition at 25 µg/mL: 80%

## N#Cc1c(-c2c(Cl)cccc2Cl)nc(SCc2ccc(-c3nn4c(-c5ccccc5)nnc4s3)cc2)[nH]c1=O
Staphylococcus aureus
  inhibition at 25 µg/mL: 56%
Bacillus subtilis
  inhibition at 25 µg/mL: 49%
[1]
  inhibition at 25 µg/mL: 60%

## N#Cc1c(-c2ccc(-c3ccccc3)cc2)nc(SCc2ccc(-c3nn4c(-c5ccccc5)nnc4s3)cc2)[nH]c1=O
Staphylococcus aureus
  inhibition at 25 µg/mL: 68%
Bacillus subtilis
  inhibition at 25 µg/mL: 57%
[1]
  inhibition at 25 µg/mL: 58%

## N#Cc1c(-c2ccccc2)nc(SCc2ccc(-c3nn4c(-c5ccccc5)nnc4s3)cc2)[nH]c1=O
Staphylococcus aureus
  inhibition at 25 µg/mL: 44%
Bacillus subtilis
  inhibition at 25 µg/mL: 48%
[1]
  inhibition at 25 µg/mL: 57%

## N#Cc1c(-c2ccc(Cl)cc2Cl)nc(SCc2ccc(-c3nn4c(-c5c(Cl)cccc5Cl)nnc4s3)cc2)[nH]c1=O
Staphylococcus aureus
  inhibition at 25 µg/mL: 81%
Bacillus subtilis
  inhibition at 25 µg/mL: 86%
[1]
  inhibition at 25 µg/mL: 78%

## N#Cc1c(-c2c(Cl)cccc2Cl)nc(SCc2ccc(-c3nn4c(-c5ccccc5Cl)nnc4s3)cc2)[nH]c1=O
Staphylococcus aureus
  inhibition at 25 µg/mL: 56%
Bacillus subtilis
  inhibition at 25 µg/mL: 63%
[1]
  inhibition at 25 µg/mL: 78%

## N#Cc1c(-c2ccc(Cl)cc2Cl)nc(SCc2ccc(-c3nn4c(-c5ccccc5)nnc4s3)cc2)[nH]c1=O
Staphylococcus aureus
  inhibition at 25 µg/mL: 88%
Escherichia coli [3]
  inhibition: 51%
Escherichia coli [4]
  inhibition: 72%
[2]
  IC50: 9.7 µg/mL (≈ 16.5 µM)
Bacillus subtilis
  inhibition at 25 µg/mL: 90%
[1]
  inhibition at 25 µg/mL: 82%

## N#Cc1c(-c2c(Cl)cccc2Cl)nc(SCc2ccc(-c3nn4c(-c5c(Cl)cccc5Cl)nnc4s3)cc2)[nH]c1=O
Staphylococcus aureus
  inhibition at 25 µg/mL: 82%
Bacillus subtilis
  inhibition at 25 µg/mL: 84%
[1]
  inhibition at 25 µg/mL: 86%

## N#Cc1c(-c2ccc(-c3ccccc3)cc2)nc(SCc2ccc(-c3nn4c(-c5ccccc5Cl)nnc4s3)cc2)[nH]c1=O
Staphylococcus aureus
  inhibition at 25 µg/mL: 83%
Bacillus subtilis
  inhibition at 25 µg/mL: 88%
[1]
  inhibition at 25 µg/mL: 81%

## N#Cc1c(-c2ccc(Cl)cc2)nc(SCc2ccc(-c3nn4c(-c5ccccc5)nnc4s3)cc2)[nH]c1=O
Staphylococcus aureus
  inhibition at 25 µg/mL: 49%
Bacillus subtilis
  inhibition at 25 µg/mL: 51%
[1]
  inhibition at 25 µg/mL: 62%
